Source: paper PMC6916675 (Cancer Management and Research, 2019)
Entries after “also recorded” stand apart in the source; their conditions may differ.

Columns and labels:
[1] = test system: pAKT; assay: Immunohistochemistry of paired tumor biopsies, pAKT; assay type: in vivo, human; conditions: before treatment vs after approximately 15 days of treatment
[2] = Distribution of CC-115 to GBM tumor tissue; assay type: in vivo; conditions: human, GBM tumor tissue and plasma, oral, 10 mg BID
[3] = test system: mTORC2 (pAKT.S473); assay: pAKT biomarker inhibition in stimulated blood monocytes; assay type: in vivo, human
Outline: (§1)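 Blood sampled predose and up to 5 hrs postdose on cycle 1 days 1 and 15, plus around tumour biopsy (days 15–21). Markers: p4E-BP1 T37/T46 (mTORC1) and pAKT S473 (mTORC2). In Part B, CD14+ monocytes were stimulated with anti-IgD plus lipopolysaccharide (37°C, 15 min) and analysed by flow cytometry. Signal was expressed as molecules of equivalent fluorescein.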

[4] = test system: mTORC1 (p4E-BP1.T37/T46); assay: p4E-BP1 biomarker inhibition in stimulated blood monocytes; assay type: in vivo, human
Outline: as §1

[5] = Plasma pharmacokinetics of CC-115; assay type: in vivo, human; conditions: for AUC(0-inf) / Vd/F / AUC / Cmax / Tmax: human, plasma, oral; for Cmax: Plasma Cmax, mean (CV%); for Tmax: Plasma Tmax, median (min, max)
[6] = test system: advanced solid or hematologic malignancies; assay: Antitumor efficacy; assay type: in vivo, human
Outline: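 Investigators assessed response by RECIST 1.1, RANO, updated IWCLL or PCWG2 criteria. Solid tumours were restaged by CT or MRI after cycles 2, 4, 6, 9 and 12, every 6 cycles thereafter, and at end of treatment. Patients meeting IWCLL criteria but with persistent lymphocytosis were classed non-IWCLL. Best overall response frequency was tabulated. BA/FE substudy: 12 solid-tumour patients (GBM excluded).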

[7] = Urinary excretion of CC-115; assay type: in vivo, human; conditions: for Fe (fraction excreted unchanged in urine), mean (CV%) / Urine Ae24, mean (CV%): first dose
[8] = test system: p4EBP1; assay: Immunohistochemistry of paired tumor biopsies, p4EBP1; assay type: in vivo, human; conditions: before treatment vs after approximately 15 days of treatment
[9] = Bioavailability/food effect; assay type: in vivo, human; conditions: single oral dose with high-fat meal vs fasted
[10] = Safety and tolerability in Phase I patients; assay type: in vivo, human
[11] = Part A, repeat once-daily administration
[12] = patient with endometrial cancer (complete response)
[13] = 8 mg, first dose, 8 mg QD, n = 6
[14] = 8 mg, multiple doses, 8 mg QD, n = 7
[15] = 10 mg, first dose, 10 mg BID, n = 6
[16] = 10 mg, multiple doses, 10 mg BID, n = 7
[17] = 15 mg, first dose, 15 mg BID, n = 6
[18] = 15 mg, multiple doses, 15 mg BID, n = 5
[19] = 16 mg, first dose, 16 mg QD, n = 6
[20] = 16 mg, multiple doses, 16 mg QD, n = 8
[21] = 25 mg, first dose, 25 mg QD, n = 7
[22] = 25 mg, multiple doses, 25 mg QD, n = 5
[23] = 40 mg, first dose, 40 mg QD, n = 6
[24] = 40 mg, multiple doses, 40 mg QD, n = 4
[25] = Part A, efficacy evaluable n=39

CCN1C(=O)CNc2ncc(-c3ccc(-c4nc[nH]n4)nc3C)nc21 [CC-115]
Inhibition of pAKT in paired tumor biopsies [1]: Moderate, not statistically significant, inhibition | Kp [2]: 0.713 | Median biomarker (pAKT) ([3]; 10 mg BID cohort, after 3 hrs): 84% | Dose above which mTORC2 (pAKT) was inhibited in peripheral blood monocytes [3, 11]: > 4 mg QD | Median decrease of pAKT ([3]; Part B, 10 mg BID, day 15): 80% | Inhibition of pAKT [3, 12]: 85% | Time for which pAKT inhibition was sustained ([3]; postdose): at least 5 hrs | Median biomarker (p4E-BP1) ([4]; 10 mg BID cohort, after 3 hrs): 35% | Dose above which mTORC1 (p4E-BP1) was inhibited in peripheral blood monocytes [4, 11]: > 4 mg QD | Median decrease of p4E-BP1 ([4]; Part B, 10 mg BID, day 15): 34% | Inhibition of p4E-BP1 [4, 12]: 51% | Time for which p4E-BP1 inhibition was sustained ([4]; postdose): at least 5 hrs | AUC(0-inf) ([5]; 8 mg): 237 ng·h/mL | Vd/F ([5]; 8 mg): 294 L | AUC ([5]; 8 mg, Plasma AUC12, mean (CV%), first dose, 8 mg QD, n = 6): 180 ng·h/mL | AUC ([5]; 8 mg, Plasma AUC24, mean (CV%), first dose, 8 mg QD, n = 6): 236 ng·h/mL | Cmax [5, 13]: 36.1 ng/mL | Cmax [5, 14]: 40.9 ng/mL | Tmax [5, 13]: 1.5 h | Tmax [5, 14]: 1.5 h | AUC(0-inf) ([5]; 10 mg): 605 ng·h/mL | Vd/F ([5]; 10 mg): 189 L | Cmax [5, 15]: 51.8 ng/mL | Cmax [5, 16]: 75.2 ng/mL | Tmax [5, 15]: 2.25 h | Tmax [5, 16]: 1.42 h | AUC(0-inf) ([5]; 15 mg): 1310 ng·h/mL | Vd/F ([5]; 15 mg): 173 L | Cmax [5, 17]: 134 ng/mL | Cmax [5, 18]: 162 ng/mL | Tmax [5, 17]: 1.04 h | Tmax [5, 18]: 1.52 h | AUC(0-inf) ([5]; 16 mg): 625 ng·h/mL | Vd/F ([5]; 16 mg): 264 L | Cmax [5, 19]: 88.7 ng/mL | Cmax [5, 20]: 118 ng/mL | Tmax [5, 19]: 2.95 h | Tmax [5, 20]: 1.65 h | AUC(0-inf) ([5]; 25 mg): 1910 ng·h/mL | Vd/F ([5]; 25 mg): 149 L | Cmax [5, 21]: 173 ng/mL | Cmax [5, 22]: 198 ng/mL | Tmax [5, 21]: 3 h | Tmax [5, 22]: 1.52 h | AUC(0-inf) ([5]; 40 mg): 2130 ng·h/mL | Vd/F ([5]; 40 mg): 201 L | Cmax [5, 23]: 167 ng/mL | Cmax [5, 24]: 244 ng/mL | Tmax [5, 23]: 2.25 h | Tmax [5, 24]: 3 h | Increase of Cmax and AUC∞ with dose ([5]; single and multiple doses ranging from 4 to 40 mg): linear, dose-proportional | Stable disease, patients ([6]; BA/FE substudy): 4 patients | Partial response (unconfirmed), patients ([6]; BA/FE substudy, breast carcinoma (5 patients)): 2 patients | Stable disease, patients ([6]; BA/FE substudy, breast malignancies): 1 patients | Stable disease, patients ([6]; BA/FE substudy, ovarian malignancies): 2 patients | Stable disease, patients ([6]; BA/FE substudy, rectal malignancies): 1 patients | Disease control rate (DCR) [6, 25]: 51% | Overall response rate (ORR) [6, 25]: 5% | 6-month PFS ([6]; Part B, CLL/SLL): 86% | Best response of SD by IWCLL and non-IWCLL criteria ([6]; Part B, CLL/SLL, June 2017): 25% | PR by IWCLL criteria ([6]; Part B, CLL/SLL, June 2017): 25% | PR by non-IWCLL criteria (persistent lymphocytosis) ([6]; Part B, CLL/SLL, June 2017): 38% | Best response of SD ([6]; Part B, CRPC, 11 efficacy evaluable patients): 64% | 6-month PFS rate ([6]; Part B, ES): 0% | Best response of SD ([6]; Part B, ES n=9): 22% | Best response of nonprogression ([6]; Part B, GBM, 14 evaluable patients): 21% | Best response of SD ([6]; Part B, HNSCC n=17): 53% | Time in complete remission / tumor-free ([6]; one patient with endometrial cancer, 10 mg BID reduced to 8 mg BID): > 4 years | Excreted in urine ([7]; Part A): Less than 1% | Fe (fraction excreted unchanged in urine), mean (CV%) ([7]; 8 mg QD, n = 6): 0.25 (66) % | Urine Ae24, mean (CV%) ([7]; 8 mg QD, n = 6): 19,748 (66) ng | Fe (fraction excreted unchanged in urine), mean (CV%) ([7]; 10 mg BID, n = 6): 0.53 (108) % | Urine Ae24, mean (CV%) ([7]; 10 mg BID, n = 6): 53,259 (108) ng | Fe (fraction excreted unchanged in urine), mean (CV%) ([7]; 15 mg BID, n = 6): 0.72 (53) % | Urine Ae24, mean (CV%) ([7]; 15 mg BID, n = 6): 107,283 (53) ng | Fe (fraction excreted unchanged in urine), mean (CV%) ([7]; 16 mg QD, n = 6): 0.33 (108) % | Urine Ae24, mean (CV%) ([7]; 16 mg QD, n = 6): 52,491 (108) ng | Fe (fraction excreted unchanged in urine), mean (CV%) ([7]; 25 mg QD, n = 7): 0.41 (79) % | Urine Ae24, mean (CV%) ([7]; 25 mg QD, n = 7): 103,312 (79) ng | Fe (fraction excreted unchanged in urine), mean (CV%) ([7]; 40 mg QD, n = 6): 0.34 (55) % | Urine Ae24, mean (CV%) ([7]; 40 mg QD, n = 6): 136,157 (55) ng | Inhibition of p4EBP1 in paired tumor biopsies [8]: Moderate, not statistically significant, inhibition | Decrease in Cmax on co-administration of the tablet with food [9]: ~ 40% | Delay in Tmax on co-administration of the tablet with food [9]: 3.5 h | Total exposure (AUC∞) fed versus fasted [9]: similar; also recorded: comparable | Drug-related AE: diarrhea ([10]; Part A): 25% | Drug-related AE: fatigue ([10]; Part A): 50% | Drug-related AE: hyperglycemia ([10]; Part A): 23% | Drug-related AE: nausea ([10]; Part A): 41% | Drug-related AE: vomiting ([10]; Part A): 41% | Grade 3 toxicities, patients ([10]; Part A): 41% | Grade 3 toxicity: fatigue ([10]; Part A): 7% | Grade 3 toxicity: hypertriglyceridemia ([10]; Part A): 5% | Grade 3 toxicity: hypophosphatemia ([10]; Part A): 7% | Grade 3 toxicity: maculopapular rash ([10]; Part A): 5% | Grade 3 toxicity: stomatitis ([10]; Part A): 5% | Patients requiring dose reduction from initially assigned dose levels ([10]; Part A): 39% | Patients requiring drug interruption ([10]; Part A): 93% | Patients who discontinued treatment due to AEs ([10]; Part A): 7% | Patients with ≥1 drug-related AE ([10]; Part A): 93% | Dose-limiting toxicities (increased transaminases and stomatitis) ([10]; Part A, 15 mg BID): 2 DLTs | Dose-limiting toxicity (thrombocytopenia), patients ([10]; Part A, 16 mg QD): 1 patient | Dose-limiting toxicity (stomatitis), patients ([10]; Part A, 25 mg QD): 1 patient | Dose-limiting toxicities (hyperglycemia, asthenia, and fatigue), patients ([10]; Part A, 40 mg QD): 2 of 6 patients | Maximum-tolerated dose (MTD) ([10]; Part A, once-daily schedule): 25 mg QD | Non-tolerated dose (NTD) ([10]; Part A, once-daily schedule): 40 mg QD | Maximum-tolerated dose (MTD) ([10]; Part A, twice-daily schedule): 10 mg BID | Non-tolerated dose (NTD) ([10]; Part A, twice-daily schedule): 15 mg BID | Patients requiring ≥1 dose reduction, range over cohorts ([10]; Part B overall): 40–93% | Patients with dose reductions ([10]; Part B, GBM): 93%
